Laboratory results: ChEMBL document CHEMBL1148356, “Synthesis and biological evaluation of 3-heterocyclyl-7,8,9,10-tetrahydro-(7,10-ethano)-1,2,4-triazolo[3,4-a]phthalazines and analogues as subtype-selective inverse agonists for the GABA(A)alpha5 benzodiazepine binding site” (J Med Chem, 2004)

molecular target: T1, GABA-A receptor; alpha-1/beta-3/gamma-2 (Homo sapiens, UniProt P14867+P18507+P28472); test: Binding affinity towards human alpha-1-beta-3-gamma-2 GABA-A receptor using [3H]Ro-151788 expressed in L(tk-) cells; type: cell-based; conditions: not given
T1 sequence (P14867 whole entry): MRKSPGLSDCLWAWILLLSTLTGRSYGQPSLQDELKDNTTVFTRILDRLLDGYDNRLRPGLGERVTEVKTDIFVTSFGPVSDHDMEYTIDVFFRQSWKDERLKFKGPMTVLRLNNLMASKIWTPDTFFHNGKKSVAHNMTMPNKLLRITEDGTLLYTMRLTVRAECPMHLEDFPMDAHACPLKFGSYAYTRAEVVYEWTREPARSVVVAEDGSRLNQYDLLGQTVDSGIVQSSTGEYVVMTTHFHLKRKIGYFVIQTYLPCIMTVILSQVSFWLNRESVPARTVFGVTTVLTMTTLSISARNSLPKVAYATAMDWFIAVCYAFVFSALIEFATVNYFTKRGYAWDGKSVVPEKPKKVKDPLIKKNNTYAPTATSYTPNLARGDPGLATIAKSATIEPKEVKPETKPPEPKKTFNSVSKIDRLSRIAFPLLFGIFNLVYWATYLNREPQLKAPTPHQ
T1 sequence (P18507 whole entry): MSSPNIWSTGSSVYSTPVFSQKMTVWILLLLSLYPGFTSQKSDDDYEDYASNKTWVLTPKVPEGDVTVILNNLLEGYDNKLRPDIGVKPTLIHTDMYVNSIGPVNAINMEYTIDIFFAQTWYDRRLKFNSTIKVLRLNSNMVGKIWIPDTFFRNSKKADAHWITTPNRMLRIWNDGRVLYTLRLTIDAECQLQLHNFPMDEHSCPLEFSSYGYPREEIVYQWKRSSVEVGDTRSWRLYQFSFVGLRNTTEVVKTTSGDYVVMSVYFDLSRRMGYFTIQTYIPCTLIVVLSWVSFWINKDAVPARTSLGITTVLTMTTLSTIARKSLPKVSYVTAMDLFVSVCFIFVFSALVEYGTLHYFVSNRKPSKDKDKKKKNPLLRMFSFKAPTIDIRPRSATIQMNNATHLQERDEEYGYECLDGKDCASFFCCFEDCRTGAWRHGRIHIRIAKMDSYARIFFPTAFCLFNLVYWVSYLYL
T1 sequence (P28472 whole entry): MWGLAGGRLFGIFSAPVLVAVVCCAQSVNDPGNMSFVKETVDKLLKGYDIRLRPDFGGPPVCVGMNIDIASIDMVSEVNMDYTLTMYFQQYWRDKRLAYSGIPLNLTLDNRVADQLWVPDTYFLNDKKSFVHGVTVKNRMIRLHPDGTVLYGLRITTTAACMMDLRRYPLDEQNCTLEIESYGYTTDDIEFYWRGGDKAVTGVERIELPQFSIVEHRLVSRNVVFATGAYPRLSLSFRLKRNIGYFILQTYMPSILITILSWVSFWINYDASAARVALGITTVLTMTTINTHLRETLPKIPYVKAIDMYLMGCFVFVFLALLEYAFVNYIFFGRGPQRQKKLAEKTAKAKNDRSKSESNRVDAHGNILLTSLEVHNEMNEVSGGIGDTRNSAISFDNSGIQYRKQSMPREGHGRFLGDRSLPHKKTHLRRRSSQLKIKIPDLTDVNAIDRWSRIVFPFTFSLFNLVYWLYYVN

Compared with `Cc1cccc(COc2nn3c(-c4ncnn4C)nnc3c3c2C2CCC3CC2)n1`, `Cc1cccc(COc2nn3c(-c4coc(C)n4)nnc3c3c2C2CCC3CC2)n1` is lower in Ki: over 1000 nM for the first, 280 nM for the second.

Compared with `Cc1cccc(COc2nn3c(-c4cc(C)on4)nnc3c3c2C2CCC3C2)n1` (stereo unspecified), `Cc1cc(-c2nnc3c4c(c(OCc5ccccn5)nn23)C2CCC4C2)no1` (stereo unspecified) is 2.5-fold lower in Ki: 147 nM for the first, 57.7 nM for the second.

First: Cc1cc(-c2nnc3c4c(c(OCc5ccccn5)nn23)CCCC4)no1
Second: Cc1nc(-c2nnc3c4c(c(OCc5cccc[n+]5[O-])nn23)C2CCC4CC2)[o+][n-]1
The Ki of the first is 18-fold lower: 4.2 nM for the first, 74.3 nM for the second.

molecular target: T2, GABA-A receptor; alpha-5/beta-3/gamma-2 (Homo sapiens, UniProt P18507+P28472+P31644); test: Binding affinity towards human alpha-5-beta-3-gamma-2 GABA-A receptor using [3H]Ro-151788 expressed in L(tk-) cells; type: cell-based; conditions: not given
T2 sequence (P18507 whole entry): T1 sequence (P18507 whole entry)
T2 sequence (P28472 whole entry): T1 sequence (P28472 whole entry)
T2 sequence (P31644 whole entry): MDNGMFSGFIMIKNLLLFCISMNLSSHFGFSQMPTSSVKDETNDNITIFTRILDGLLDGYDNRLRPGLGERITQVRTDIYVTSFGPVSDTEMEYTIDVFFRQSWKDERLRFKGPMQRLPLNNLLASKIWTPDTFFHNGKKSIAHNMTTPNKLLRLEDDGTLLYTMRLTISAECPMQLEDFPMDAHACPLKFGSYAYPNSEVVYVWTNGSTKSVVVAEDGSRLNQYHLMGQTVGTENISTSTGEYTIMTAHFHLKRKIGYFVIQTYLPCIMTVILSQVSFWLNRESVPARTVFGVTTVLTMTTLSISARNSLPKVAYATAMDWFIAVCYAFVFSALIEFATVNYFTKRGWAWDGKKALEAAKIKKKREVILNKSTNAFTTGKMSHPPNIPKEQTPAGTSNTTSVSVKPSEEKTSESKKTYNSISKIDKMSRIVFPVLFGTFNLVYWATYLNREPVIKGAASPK

Compared with `Cc1cccc(COc2nn3c(-c4ncnn4C)nnc3c3c2C2CCC3CC2)n1`, `Cc1cccc(COc2nn3c(-c4coc(C)n4)nnc3c3c2C2CCC3CC2)n1` is 37-fold lower in Ki: 253 nM for the first, 6.8 nM for the second. The second binds more tightly here.

Compared with `Cc1cccc(COc2nn3c(-c4cc(C)on4)nnc3c3c2C2CCC3C2)n1` (stereo unspecified), `Cc1cc(-c2nnc3c4c(c(OCc5ccccn5)nn23)C2CCC4C2)no1` (stereo unspecified) is 1.6-fold lower in Ki: 8.9 nM for the first, 5.5 nM for the second. The second binds more tightly here.

`Cc1nc(-c2nnc3c4c(c(OCc5cccc[n+]5[O-])nn23)C2CCC4CC2)[o+][n-]1` was tested, and the Ki was 3.9 nM.

molecular target: GABA-A receptor; alpha-2/beta-3/gamma-2 (Homo sapiens) (UniProt P18507+P28472+P47869); test: Percent change in electrophysiological response in Xenopus oocytes expressing Alpha2-beta3-gamma2 GABA-A receptor; type: functional, cell-based; conditions: Oocyte
In short: (§1)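 Two-electrode voltage clamp on Xenopus oocytes injected with human GABA-A subunit cDNAs, 24-72 h expression, perfused with modified Barth's medium at pH 7.5, clamped between -40 and -70 mV. The GABA EC20 was titrated against a 3 mM GABA maximum. […] Result is % change of control current, mean ± SE of ≥4 oocytes.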

`Cc1cc(-c2nnc3c4c(c(OCc5ccccn5)nn23)CCCC4)no1` was tested, and the Efficacy was -6%.

molecular target: T3, GABA-A receptor; alpha-2/beta-3/gamma-2 (Homo sapiens, UniProt P18507+P28472+P47869); test: Binding affinity towards human gamma-aminobutyric-acid A receptor alpha-2-beta-3-gamma-2 using [3H]Ro-151788 expressed in L(tk-) cells; type: cell-based; conditions: not given
T3 sequence (P18507 whole entry): T1 sequence (P18507 whole entry)
T3 sequence (P28472 whole entry): T1 sequence (P28472 whole entry)
T3 sequence (P47869 whole entry): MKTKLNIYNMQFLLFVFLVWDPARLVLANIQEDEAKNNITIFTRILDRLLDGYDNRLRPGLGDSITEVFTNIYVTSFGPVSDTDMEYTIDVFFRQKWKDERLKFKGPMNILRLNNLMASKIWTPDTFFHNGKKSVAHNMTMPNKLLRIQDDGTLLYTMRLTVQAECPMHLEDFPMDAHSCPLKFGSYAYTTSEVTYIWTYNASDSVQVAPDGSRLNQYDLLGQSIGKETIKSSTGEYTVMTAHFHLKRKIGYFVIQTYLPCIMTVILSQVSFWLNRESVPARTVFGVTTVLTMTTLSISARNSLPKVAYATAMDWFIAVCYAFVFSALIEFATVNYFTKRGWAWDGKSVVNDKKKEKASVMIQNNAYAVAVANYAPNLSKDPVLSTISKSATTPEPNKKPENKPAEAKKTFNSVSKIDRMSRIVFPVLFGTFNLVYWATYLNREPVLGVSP

Going from `Cc1cccc(COc2nn3c(-c4ncnn4C)nnc3c3c2C2CCC3CC2)n1` to `Cc1cccc(COc2nn3c(-c4coc(C)n4)nnc3c3c2C2CCC3CC2)n1`, the Ki falls from over 1000 nM to 57 nM.

First: Cc1cccc(COc2nn3c(-c4cc(C)on4)nnc3c3c2C2CCC3C2)n1 (stereo unspecified)
Second: Cc1cc(-c2nnc3c4c(c(OCc5ccccn5)nn23)C2CCC4C2)no1 (stereo unspecified)
The Ki of the first is 1.9-fold higher: 38.4 nM for the first, 19.7 nM for the second. The second binds more tightly here.

Going from `Cc1cc(-c2nnc3c4c(c(OCc5ccccn5)nn23)CCCC4)no1` to `Cc1nc(-c2nnc3c4c(c(OCc5cccc[n+]5[O-])nn23)C2CCC4CC2)[o+][n-]1`, the Ki rises from 3.5 nM to 15.4 nM (4.4-fold). The first binds more tightly here.

molecular target: GABA-A receptor; alpha-5/beta-3/gamma-2 (Homo sapiens) (UniProt P18507+P28472+P31644); test: Percent change in electrophysiological response in Xenopus oocytes expressing Alpha-5-beta-3-gamma-2 GABA-A receptor; type: functional, cell-based; conditions: Oocyte; in short: as §1

Going from `Cc1cccc(COc2nn3c(-c4cc(C)on4)nnc3c3c2C2CCC3C2)n1` (stereo unspecified) to `Cc1cc(-c2nnc3c4c(c(OCc5ccccn5)nn23)C2CCC4C2)no1` (stereo unspecified), the Efficacy rises from -24% to -13%.

`Cc1cc(-c2nnc3c4c(c(OCc5ccccn5)nn23)CCCC4)no1` was tested, and the Efficacy was -23%.

molecular target: GABA-A receptor; alpha-1/beta-3/gamma-2 (Homo sapiens) (UniProt P14867+P18507+P28472); test: Percent change in electrophysiological response in Xenopus oocytes expressing Alpha1-beta3-gamma2 GABA-A receptor; type: functional, cell-based; conditions: Oocyte; in short: as §1

Work on `Cc1cc(-c2nnc3c4c(c(OCc5ccccn5)nn23)CCCC4)no1` yielded an Efficacy of 0.4%.

molecular target: T4, GABA-A receptor; alpha-3/beta-3/gamma-2 (Homo sapiens, UniProt P18507+P28472+P34903); test: Binding affinity towards human gamma-aminobutyric-acid A receptor alpha-3-beta-3-gamma-2 using [3H]Ro-151788 expressed in L(tk-) cells; type: cell-based; conditions: not given
T4 sequence (P18507 whole entry): T1 sequence (P18507 whole entry)
T4 sequence (P28472 whole entry): T1 sequence (P28472 whole entry)
T4 sequence (P34903 whole entry): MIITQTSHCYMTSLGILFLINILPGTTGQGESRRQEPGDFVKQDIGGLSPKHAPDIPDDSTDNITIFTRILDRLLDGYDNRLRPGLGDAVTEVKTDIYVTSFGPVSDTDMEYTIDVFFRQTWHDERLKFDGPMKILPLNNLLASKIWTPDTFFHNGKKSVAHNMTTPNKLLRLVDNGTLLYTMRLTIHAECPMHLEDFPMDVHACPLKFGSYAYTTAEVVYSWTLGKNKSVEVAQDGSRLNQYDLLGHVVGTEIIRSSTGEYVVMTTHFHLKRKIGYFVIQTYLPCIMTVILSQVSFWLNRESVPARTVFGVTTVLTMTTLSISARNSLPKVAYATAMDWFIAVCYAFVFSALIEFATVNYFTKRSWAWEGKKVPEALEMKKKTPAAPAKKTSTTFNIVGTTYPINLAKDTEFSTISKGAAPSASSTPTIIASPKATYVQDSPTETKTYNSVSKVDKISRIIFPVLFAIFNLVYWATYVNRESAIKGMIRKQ

Compared with `Cc1cccc(COc2nn3c(-c4ncnn4C)nnc3c3c2C2CCC3CC2)n1`, `Cc1cccc(COc2nn3c(-c4coc(C)n4)nnc3c3c2C2CCC3CC2)n1` is lower in Ki: over 1000 nM for the first, 46 nM for the second. The second binds more tightly here.

First: Cc1cccc(COc2nn3c(-c4cc(C)on4)nnc3c3c2C2CCC3C2)n1 (stereo unspecified)
Second: Cc1cc(-c2nnc3c4c(c(OCc5ccccn5)nn23)C2CCC4C2)no1 (stereo unspecified)
The Ki of the first is 1.9-fold higher: 33.5 nM for the first, 17.6 nM for the second.

Compared with `Cc1cc(-c2nnc3c4c(c(OCc5ccccn5)nn23)CCCC4)no1`, `Cc1nc(-c2nnc3c4c(c(OCc5cccc[n+]5[O-])nn23)C2CCC4CC2)[o+][n-]1` is 9.2-fold higher in Ki: 1.6 nM for the first, 14.7 nM for the second.

molecular target: GABA-A receptor; alpha-3/beta-3/gamma-2 (Homo sapiens) (UniProt P18507+P28472+P34903); test: Percent change in electrophysiological response in Xenopus oocytes expressing Alpha3-beta3-gamma2 GABA-A receptor; type: functional, cell-based; conditions: Oocyte; in short: as §1

First: Cc1cccc(COc2nn3c(-c4cc(C)on4)nnc3c3c2C2CCC3C2)n1 (stereo unspecified)
Second: Cc1cc(-c2nnc3c4c(c(OCc5ccccn5)nn23)C2CCC4C2)no1 (stereo unspecified)
The Efficacy of the first is higher: 11% for the first, 0.6% for the second.

In the case of `Cc1cc(-c2nnc3c4c(c(OCc5ccccn5)nn23)CCCC4)no1`, the Efficacy is reported as -15%.
